Assay results published in ChEMBL document CHEMBL4513216, “Probing the Open Global Health Chemical Diversity Library for Multistage-Active Starting Points for Next-Generation Antimalarials” (ACS Infect Dis, 2020).

assay: Toxicity liver stage against HepG2, at 10uM; format: cell-based; set-up: test concentration 10 uM, cell line HepG2-A16-CD81EGFP; conditions: human, HepG2-A16-CD81EGFP cells; read-out: INHIBITION
In short: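 Uninfected HepG2-A16-CD81EGFP cells, 3 × 10^3 per well, 1536-well, plated on prespotted compound at 10 μM final, parasite-free screening media added to match infected plates; puromycin 10 μM positive, DMSO 0.5% negative; run in parallel with 48 h PbLuc assay at 37 °C, 5% CO2; viability by CellTiter-Glo luminescence, normalized to controls.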

Compound | cytotoxicity at 10 µM
Cc1ccc(CN2C[C@H](OCCN(C)C)[C@H]3COC[C@H]32)o1 | 1.6%
COc1ccccc1CNCCc1cccc(C(N)=O)c1 | 3.65%
CC(C)c1noc(CN(C)C(=O)c2ccccc2-c2nc[nH]n2)n1 | 10.4%
CCc1nccn1C1CCCN(C(=O)CCCNc2ncccn2)C1 (stereo unspecified) | -1.3%
COCc1ccccc1CNc1cc(N2CCCC2CO)ncn1 (stereo unspecified) | -1.81%
CN1CCCCC1CCC(=O)NCCSc1cnn[nH]1 (stereo unspecified) | 0.00194%
CC1(C(=O)N2CCOCC2)CN(Cc2ncc[nH]2)CCO1 (stereo unspecified) | -11.3%
O=C(CC1CCCO1)NS(=O)(=O)Cc1cc(-c2ccccc2)no1 (stereo unspecified) | 9.95%
c1ccc(-c2noc(CN3CCc4cncnc4C3)n2)nc1 | -2.97%
CCn1cc(CN2CCC(c3[nH]ncc3S(C)(=O)=O)C2)cn1 (stereo unspecified) | -2.33%
COc1ccc(-c2noc(CN3CC(n4cc(C)cn4)C3)n2)cc1 | -5.97%
Cc1nnc(CN(C)C(=O)C(CC(C)C)N2CCCCC2=O)n1C (stereo unspecified) | -1.88%
Cc1cc(CN2CCCn3nc(CCC(=O)O)cc3C2)ccc1F | 2.28%
c1cc(CO[C@@H]2CC[C@H]3[C@H]2OCCN3CC2CCOCC2)ccn1 | 26.9%
COCCC(=O)N1CCCC1c1nc(O)cc(-c2ccccn2)n1 (stereo unspecified) | -5.86%
CS(=O)(=O)N1C[C@H]2CCCN(Cc3cccs3)[C@H]2C1 | 7.69%
c1cc2nc(C3CCNCC3)nn2cc1NC1CCC1 | -98.8%
O=C(NCC1(O)CCOc2ccccc21)Nc1ccccc1 (stereo unspecified) | -4.2%
Cc1cc(C(=O)N2CCC3(CCCN(CC4CC4)C3=O)C2)c(C)n1C (stereo unspecified) | -5.5%
O=C(O)CN1CCc2onc(C(c3ccccc3)c3ccccc3)c2C1 | -0.849%
Cn1cnc2cc(C(=O)NS(=O)(=O)CC3CCCC3)ccc21 | -3.2%
CC(C)Cc1noc(CN2CCOCC2)n1 | -2.27%
O=C1[C@H]2CN(C3CCOCC3)C[C@H]2CN1Cc1cccnc1 | -127%

Compound | cytotoxicity at 10 µM
CCN(Cc1cnn(CC)c1)Cc1c(Cl)cncc1Cl | -2.65%
C[C@@H]1CN(C(=O)CCN2CCOCC2)CC[C@]1(C)O | -0.51%
Cc1nc2n(n1)CC(NCc1csc(-c3ccsc3)n1)CC2 (stereo unspecified) | -0.544%
Cc1ccccc1CC(=O)N1C[C@@H](O)[C@H](N2CCN(C)CC2)C1 | -4.29%
Cc1ccc(C(=O)N2CCN(CCCSCC#N)CC2)o1 | -11.1%
CCCn1nc(C)c(CNC(=O)C2COc3ccc(OC)cc3C2)c1C (stereo unspecified) | -7.79%
CCN(CC1CCCO1)C(=O)Nc1cc(OC)c(OC)cc1C (stereo unspecified) | -10.9%
OCC1CCCN(Cc2c(C3CCCC3)[nH]c3ncccc23)C1 (stereo unspecified) | 6.35%
CC1=CC[C@@H]2CN(C(=O)c3ccc(-c4nnn(C)n4)cc3)C[C@@H]2C1 | 7.16%
OCC1CCCN1c1cc(NCCNc2cccnn2)ncn1 (stereo unspecified) | 18.5%
CC(C(=O)NCC1(c2c(F)cccc2F)CCCC1)S(C)(=O)=O (stereo unspecified) | 8.14%
O=C(c1ccccc1OCC1CC1)N1CCCC(n2ccnc2)C1 (stereo unspecified) | -1.8%
O=C1CCC2(CCN(c3ncc(F)cn3)CC2)N1CCN1CCCC1 | 10.5%
Cc1nc(N2CCCC2)ncc1-c1cc(O)nc(N2CCCCC2)n1 | 10.7%
CCOc1ccc(NC(=O)N2CCOC(C(N)=O)C2)cc1C (stereo unspecified) | -140%
Cc1nccc(C(=O)N2CCOC(c3nc(C(C)C)n[nH]3)C2)n1 (stereo unspecified) | -15.7%
CC(C)C1CN(Cc2cnc(N(C)C)nc2)CCCN1CC1CC1 (stereo unspecified) | -6%
CN(C)c1ccc(CNC(=O)NCCc2cn3ccccc3n2)cn1 | -3.06%
CC(C)N(CCCNC(=O)C1CC(=O)N(C)C1)S(C)(=O)=O (stereo unspecified) | 8.35%
Cc1nc(C2(NCc3ccc(C#N)cc3F)CCCCC2)no1 | -11.2%
COc1ccc2c(ccn2CC(=O)Nc2n[nH]c(CC(C)C)n2)c1 | -6.19%
COc1ccc(CNC(=O)CCc2nnc3ccccn3c2=O)cc1 | -13.5%
O=C1CCC(c2ccccc2)=NN1CN1CCCCCC1 | -86.3%

Compound | cytotoxicity at 10 µM
CC(=O)N1CCCC2(CCN(c3nncs3)C2)C1 (stereo unspecified) | -103%
CCC(Nc1ccc(CCN2CCOCC2)cc1)C(N)=O (stereo unspecified) | 4.42%
O=C(Cc1ccccn1)N1C[C@H]2CC[C@@H](C1)N(Cc1ccccc1)C2=O | -13%
CNC(=O)c1cccc(NC(=O)NCc2ccc(SC)cc2)c1C | -4.44%
Cc1ncc(C(=O)Nc2cncnc2N(C)C)c(Cl)c1Cl | 0.776%
Cn1cc(CC2CCN(C(=O)NCCCc3ccc(O)cc3)C2)cn1 (stereo unspecified) | 0.557%
O=C(NC1CCC1)[C@@H]1C[C@@H]2CCN(Cc3cccs3)C[C@@H]2O1 | 5.38%
CC(c1ccc(F)cc1F)N1CCN(Cc2nccn2C)CC1 (stereo unspecified) | -11.7%
O=C(COc1ccccc1)N1CCCC1c1ccc[nH]1 (stereo unspecified) | -0.575%
CC(C)C(O)CNC(=O)CCCc1ccccn1 (stereo unspecified) | 0.665%
Fc1cnc(NCC2Cn3nnc(-c4ccccc4)c3CO2)nc1 (stereo unspecified) | -64.7%
Cc1nn(C)c2ncc(S(=O)(=O)N3CCCN4CCCC4C3)cc12 (stereo unspecified) | -0.334%
CC(O)CNc1ccc(C#N)cc1C(F)(F)F (stereo unspecified) | -42.7%
CCc1csc(C2CCCN(C(=O)c3cc(Cl)c[nH]3)C2)n1 (stereo unspecified) | -9.83%
Cc1nc2c(C#N)cnn2c(C)c1CCC(=O)N(C)C1CC1 | -47.2%
COc1ccccc1NC(=O)NC(C)c1nc[nH]n1 (stereo unspecified) | 2.8%
Cc1ccc(C(=O)NS(=O)(=O)c2ccccc2F)c(=O)[nH]1 | -5.53%
COC[C@@]12CCO[C@@H]1CCN(C(=O)Cc1cccc(F)c1)C2 | -8.95%
NCc1cccc(-c2cccnc2C(=O)NCCN2CCCC2)c1 | -6.9%
CC(O)c1cccc(Nc2nc(NCCO)c3ccccc3n2)c1 (stereo unspecified) | 18.4%
CCC(O)CN1CCN(C(=O)C2(c3ccc(C)c(OC)c3)CC2)CC1 (stereo unspecified) | 3.83%
Cc1cc(N2CCC(O)(CN(C)C(=O)CCCN)C2)c2cnccc2n1 (stereo unspecified) | -8.65%
CC1CN(Cc2cccc(CN)c2)CCO1 (stereo unspecified) | -8.99%

Compound | cytotoxicity at 10 µM
CCOCc1nc(N2CCCC2)sc1C(=O)NCc1ccco1 | -1.89%
CSC(C)C(=O)N1CCCN(Cc2cscn2)CC1 (stereo unspecified) | -2.19%
CCS(=O)(=O)N1CCc2c(nc(C3CCCN3)nc2NC)C1 (stereo unspecified) | -10.2%
COCCCN1CCCN(C(C)c2nc(C3CC3)no2)CC1 (stereo unspecified) | -8.77%
CC(Cn1cccn1)NC(=O)NCc1cccs1 (stereo unspecified) | -0.12%
CN(Cc1cccnc1)CC1CC12CCN(c1nncs1)CC2 (stereo unspecified) | 9.28%
Cc1ccc(CN2CCC(c3cnccn3)CC2)s1 | -0.64%
COCCNC(=O)Cn1cc(NC(=O)c2cccc(Cl)c2Cl)cn1 | -7.04%
CC(=O)N1[C@H](Cn2cncn2)C[C@@H]2CN(C(=O)c3ccoc3)CC[C@@H]21 | -3.42%
CCN(C(=O)CN1CCCC1c1ccc(OC)cc1)c1ccccc1 (stereo unspecified) | -2.25%
CN1CCCC(C(=O)N2CCC(Oc3ccccn3)CC2)C1 (stereo unspecified) | -5.15%
COc1ccc(C[C@H]2CN(C(=O)CS(C)(=O)=O)CC[C@H]2OC)cc1 | 2.64%
CC(NC(=O)NC1CCN(Cc2ccncc2)CC1)c1ccc(F)cc1 (stereo unspecified) | 7.9%
CN(C)C(=O)CN1CCC2(CCCN(Cc3cccs3)C2)C1=O (stereo unspecified) | -113%
COc1cccc(-c2nc(CNCc3cccnc3)cs2)c1 | -9.37%
CCOC[C@@]12CCC[C@@H]1CN(C(=O)c1ccc(OC)cc1)C2 | -108%
Cc1nc(CN2C[C@@H]3CN(c4ncc(F)cn4)C[C@@H]3C2=O)cs1 | -0.673%
CC(=O)N1CCCC2(CN(Cc3ccc(F)cc3)CCO2)C1 (stereo unspecified) | 0.283%
Cc1cnn(CC2CCCCN2C(=O)c2sccc2C#N)c1 (stereo unspecified) | 0.185%
Cc1cnn(CC2CCCCN2C(=O)c2ccc3nncn3c2)c1 (stereo unspecified) | -8.66%
Cc1csc(CNC(=O)N(C)Cc2ccc([S+](C)[O-])cc2)n1 (stereo unspecified) | 4.53%
COc1cc(C(C)NCc2scnc2C)ccc1SC(F)F (stereo unspecified) | 36.8%
Cc1cc2n(n1)CC(CNC1CCN(C(=O)C3CC3)CC1)CN2 (stereo unspecified) | 5.17%

Compound | cytotoxicity at 10 µM
CC(C)NC(=O)CN(C)C1CCN(c2ccc(Cl)cn2)CC1 | 3.5%
CCCn1ncc(C(=O)NC2CCN(CC3CCCO3)CC2)c1C (stereo unspecified) | -2.43%
Cc1ccn(CCNc2ncnc3c2CCN(c2cnccn2)CC3)n1 | -1.81%
O=C(CN1CCCc2sccc2C1=O)NC1CCc2nccn2C1 (stereo unspecified) | 16.1%
COCCN1CCCC2(CCN(c3nc(C)nc4ccsc34)C2)C1=O (stereo unspecified) | 10.7%
O=C(c1ccccc1)N1Cc2nccn2CC(Cn2ncccc2=O)C1 (stereo unspecified) | 10.4%
Cc1oc(-c2ccco2)nc1CC(=O)N1CCC(CCO)C1 (stereo unspecified) | -2.02%
CCc1nc(-c2noc3ccc(C(=O)NCCN(C)C)cc23)co1 | -150%
COc1cccc(N2CC3(CCN(c4ccc(C)nn4)C3)CC2=O)c1 (stereo unspecified) | 6.62%
CC1(C)Cc2nc(C(C)(C)C)ncc2C(NC(=O)CN)C1 (stereo unspecified) | -6.55%
O=C(NCCCN1CCOCC1)c1cc(-c2ccc3c(c2)CCO3)n[nH]1 | -3.73%
COCCOCC(=O)NC(C#N)c1cc(Cl)cc(Cl)c1 (stereo unspecified) | 8.31%
O=C1CO[C@H]2CN(C3CCOCC3)C[C@H]2N1Cc1ccc(F)cc1 | -6.35%
Cc1ccc(-c2ccnc(NCC3(N(C)C)CCOCC3)n2)c(C)n1 | 13.1%
COc1ncccc1C1CC(=O)NCc2nc3sccn3c21 (stereo unspecified) | 3.86%
O=C(c1n[nH]cc1Br)N1CCOCC1 | 5.31%
CNC(=O)NC(=O)C(C)N1CCN(C2CCCC2)CC1 (stereo unspecified) | -14%
CC(C)c1noc(C(C)N2CCC(c3nc4ccccc4o3)CC2)n1 (stereo unspecified) | 8.05%
Cc1noc(C)c1CN1CCO[C@H]2CN(C(=O)C3CCOCC3)C[C@H]21 | 0.845%
